Measured values of several laboratories.
Protocols differ between the studies behind these lines.
ADRA2C: Alpha-2C adrenergic receptor (ADRA2C, Homo sapiens, UniProt P18825)
Fibroblast growth factor 14: Fibroblast growth factor 14 (Homo sapiens, UniProt Q92915)
PLEKHA3: PLEKHA3 (Homo sapiens, UniProt Q9HB20)
MAPK14: Mitogen-activated protein kinase 14 (MAPK14, Homo sapiens, UniProt Q16539)

SMILES | target | effect on | mode | technique | endpoint | result
Cc1cc(Oc2ncccc2CN2CCN(c3ccc(Br)cc3)CC2)ccc1-c1c(C)c(=O)[nH]c(=O)n1C | ADRA2C | ligand displacement |  | radioligand | Ki | 0.0761 µM
Cc1cccc(NC(=O)Cn2cc(CO)c3ccccc32)c1 | Fibroblast growth factor 14 | binding |  | SPR | Kd | 1.9 µM
Cc1cc(Oc2ncccc2CN2CCN(c3cccc(F)c3)CC2)ccc1-c1c(C)c(=O)[nH]c(=O)n1C | ADRA2C | ligand displacement |  | radioligand | Ki | 0.02 µM
CCOc1ccc(-c2cc(C(=O)O)c(-c3ccc(Cl)cc3)o2)cc1 | PLEKHA3 | ligand displacement |  | FP | Ki | 0.55 µM
CC(=O)Nc1ccc(Oc2ccc3c(c2)C(=O)N(c2cc(C)ccc2C)C3=O)cc1 | Fibroblast growth factor 14 | binding |  | SPR | Kd | 13.6 µM
COc1nc(-c2cccc(-c3ccccc3)c2C)ccc1CNCCNC(=O)CCCCCCCCCCC(=O)N1CCN(CCNC(=O)c2cc3c(=O)n4cccc(C)c4nc3n(CCc3cccs3)c2=N)CC1 | Programmed cell death 1 ligand 1 (Cd274, Mus musculus, UniProt Q9EP73) | binding |  | BLI | Kd | 0.625 µM
CCOc1ccc(C(=O)CC(SCc2ccc(F)cc2)C(=O)O)cc1 (stereo not drawn) | PLEKHA3 | ligand displacement |  | FP | Ki | 13.8 µM
Cc1cc(Oc2ncccc2CN2CCN(c3cccc4ccccc34)CC2)ccc1-c1c(C)c(=O)[nH]c(=O)n1C | ADRA2C | ligand displacement |  | radioligand | Ki | 0.0143 µM
O=c1cc(-c2ccc([N+](=O)[O-])cc2)[nH]c2c(-c3ccc(Cl)cc3)c(Cc3ccccc3)nn12 | Fibroblast growth factor 14 | binding |  | SPR | Kd | 0.94 µM
CCOc1ccc(C(=O)CC(SCc2ccc(Cl)cc2)C(=O)O)cc1OCC (stereo not drawn) | PLEKHA3 | ligand displacement |  | FP | Ki | 6.81 µM
c1ccc(-c2n[nH]cc2-c2ccncc2)nc1 | MAPK14 | enzyme activity | inhibitor | ADP detection | IC50 | 4.5 µM
CCOc1ccc(C(=O)CC(SCc2cccc(Br)c2)C(=O)O)cc1 (stereo not drawn) | PLEKHA3 | ligand displacement |  | FP | Ki | 6.03 µM
Cc1cc(Oc2ncccc2CN2CCN(c3ccc([N+](=O)[O-])cc3Cl)CC2)ccc1-c1c(C)c(=O)[nH]c(=O)n1C | ADRA2C | ligand displacement |  | radioligand | Ki | 0.623 µM
CCOc1ccccc1C(=O)CC(SCc1ccc(Cl)cc1)C(=O)O (stereo not drawn) | PLEKHA3 | ligand displacement |  | FP | Ki | 7.8 µM
Cn1cc(-c2ccnc3ccccc23)c(-c2ccccn2)n1 | MAPK14 | enzyme activity | inhibitor | ADP detection | IC50 | 9.4 µM
